Compound activity from PubChem.
V1aR counter: agonists of human V1a receptor, primary screen, counter-screen for OXTR agonist project, fluorescence, CHO-V1R cells. Fluo-8 calcium fluorescence, agonist mode; 0% DMSO, 100% 3 nM vasopressin. Vasopressin V1a receptor (Homo sapiens), P37288. activation, % at 3 µM. AID 2797, 2010. actives 0.25% (n = 320,000);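 active means activation above the mean activation of all tested compounds plus 3 SD, per screening run, cut at about 20% in these data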;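 further: signal is peak over basal fluorescence ratio across a 100 second FLIPR read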
CHO parental Ca: ATP-evoked calcium signal inhibitors, parental CHO, primary screen, counter-screen for OX1R antagonist project, cell-based, fluorescence, Fluo-8 calcium dye. parental CHO-K1, ATP-induced calcium, Fluo-8 fluorescence. actives 0.63% (n = 330,000). inhibition, % at 5.6 µM;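 active means inhibition above that plate's mean sample inhibition plus 3 SD, cut at about 26% in these data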;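 further: 0% = ATP-challenged DMSO wells and 100% = DMSO wells without ATP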
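test system = CHO parental line | reagent = ATP stimulus | measured by = intracellular calcium via Fluo-8 no-wash fluorescent dye | control set = ATP and no-ATP DMSO wells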
OX1R antag-1: antagonists of human orexin 1 receptor (OX1R) | inhibition, % at 6.6 µM | AID 485270, 2010 | OX1R-expressing cells, FRET antagonist read-out | actives 1.8% (n = 330,000) | Orexin/Hypocretin receptor type 1 (Homo sapiens), O43613; in the data active means inhibition mostly above about 38%, no sharp cut-off; inactive means mostly below about 40%;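 further: 0% = agonist challenge alone and 100% = reference antagonist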
Target sequence (O43613 whole entry, looked up): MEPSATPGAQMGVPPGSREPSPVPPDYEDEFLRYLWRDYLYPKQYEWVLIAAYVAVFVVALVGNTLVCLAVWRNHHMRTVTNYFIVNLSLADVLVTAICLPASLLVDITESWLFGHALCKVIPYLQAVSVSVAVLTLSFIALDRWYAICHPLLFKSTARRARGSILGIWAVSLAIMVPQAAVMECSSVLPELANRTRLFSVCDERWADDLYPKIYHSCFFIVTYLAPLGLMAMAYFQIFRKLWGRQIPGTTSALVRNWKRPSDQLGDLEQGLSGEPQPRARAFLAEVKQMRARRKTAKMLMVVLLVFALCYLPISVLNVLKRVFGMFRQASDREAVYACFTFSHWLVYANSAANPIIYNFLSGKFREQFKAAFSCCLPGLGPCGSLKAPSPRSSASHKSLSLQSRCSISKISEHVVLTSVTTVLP
OXTR potentiator: human OXTR potentiators, primary screen, fluorescence, CHO-OTR cells, Fluo-8 calcium; Fluo-8 calcium fluorescence, potentiator mode; 0% = oxytocin EC15, 100% = EC100; activation, % at 3 µM; actives 0.061% (n = 320,000);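 active means activation above that plate's cutoff, the mean activation of tested compounds plus 3 SD, cut at about 6.6% in these data, passing the limit was not always enough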;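 further: 100% uses oxytocin at 75 nM as the full agonist control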
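Assay system: CHO-OTR cells, human receptor / Also added: oxytocin at about EC15, sub-maximal agonist stimulus / Dosing: single dose, 3.0 µM nominal final compound concentration / Incubation: 6 min pre-incubation, 100 s read / Technique: Fluo-8 calcium dye fluorescence / Read-out: % activation vs EC15 and EC100 oxytocin / Benchmarks: EC15 oxytocin low, 75 nM oxytocin high / Replicates: singlicate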
OXTR agonist: human OXTR agonists, primary screen, fluorescence, CHO-OTR cells, Fluo-8 calcium; Oxytocin receptor (Homo sapiens), P30559; Fluo-8 calcium fluorescence; normalized: DMSO 0%, oxytocin 100%; activation, % at 3 µM; actives 0.32% (n = 320,000); AID 2435, 2010;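 active means activation above the mean of all tested compounds plus 3 SD, cutoff set per screening run, cut at about 20% in these data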;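 further: peak over basal fluorescence ratio from a 100 s FLIPR kinetic read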
OX1R antag-2: OX1R (HCRTR1) antagonists, primary screen, fluorescence, CHO/OX1R cells, Fluo-8 calcium, orexin A. Orexin/Hypocretin receptor type 1 (Homo sapiens), O43613. Fluo-8 calcium fluorescence. inhibition, % at 5 µM. actives 0.43% (n = 330,000). AID 434989, 2010;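 active means inhibition above its plate's threshold, mean inhibition of all tested compounds on the plate plus 3 SD, cut at about 37% in these data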;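 further: 0% = orexin A challenge wells and 100% = SB-334867-A antagonist wells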
OX1R Ca confirm: OX1R (HCRTR1) antagonists, confirmation, fluorescence, CHO/OX1R cells, Fluo-8 calcium, orexin A; shares compounds with OX1R antag-2; orexin A calcium Fluo-8 fluorescence; inhibition, % at 5 µM; actives 38% (n = 1,100); in the data active means inhibition above about 29%;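 further: 0% = agonist challenge alone and 100% = reference antagonist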
CHO Ca counter: ATP-evoked calcium inhibition in parental CHO, counter-screen for OX1R antagonist project, cell-based, fluorescence, CHO-K1, triplicate | ATP-induced calcium, Fluo-8 fluorescence | AID 492965, 2010 | actives 9.3% (n = 1,100) | inhibition, % at 5.6 µM | shares compounds with OX1R antag-2;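 active means inhibition above a per-plate limit, the mean inhibition of that plate's test compounds plus 3 SD, cut at about 25% in these data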;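 further: 0% = ATP challenge with DMSO and 100% = DMSO without ATP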
OX1R HTRF confirm: OX1R (HCRTR1) antagonists, confirmation, cell-based, HTRF; actives 49% (n = 1,800); inhibition, % at 6.6 µM; shares compounds with OX1R antag-1; OX1R-expressing cells, HTRF antagonist assay; in the data active means inhibition above about 55%;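 further: CHO cells expressing OX1R stimulated with orexin A at about EC80; 0% = agonist challenge alone and 100% = reference antagonist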
CHO-K1 HTRF cnt: signal inhibition in parental CHO-K1 cells, counter-screen for OX1R antagonist project, cell-based, HTRF | inhibition, % at 6.6 µM | HTRF counterscreen | shares compounds with OX1R antag-1 | actives 48% (n = 1,800); in the data active means inhibition above about 17%;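 further: 0% = agonist challenge with vehicle and 100% = vehicle alone without agonist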
An asterisk follows results filed as active; / = no result shown. The list is not random: actives were taken first. Their share in the collection is about 2.7%.

SMILES | V1aR counter | CHO parental Ca | OX1R antag-1 | OXTR potentiator | OXTR agonist | OX1R antag-2 | OX1R Ca confirm | CHO Ca counter | OX1R HTRF confirm | CHO-K1 HTRF cnt
Cc1ccc(-n2nnnc2-c2cnc(-c3cccnc3)nc2C(F)(F)F)cc1 | 1.7 | -10.8 | 39.7 | -11.1 | -1.8 | -20.3 | / | / | / | /
CCn1c(SCC(=O)Nc2nc(-c3ccccc3)cs2)nnc1-c1ccccc1O | 6.3 | 0.0 | 86.3* | -16.1 | 8.7 | 79.1* | -8.1 | -20.3 | 86.0* | -10.9
O=C(COC(=O)c1cc(-c2cccc(Br)c2)nc2ccccc12)NCC1CCCO1 (configuration not stated) | 0.9 | -18.4 | 86.4* | -13.6 | 0.4 | 44.3* | 39.8* | -5.0 | 68.0* | 11.6
Cc1sc2ncnc(N3CCC(C(=O)NNC(=O)COc4ccccc4Cl)CC3)c2c1C | 7.9 | -5.5 | 25.9 | -14.5 | 1.9 | 10.4 | / | / | / | /
CCN1C(=O)c2cccc3c(S(=O)(=O)NCCc4c[nH]c5ccccc45)ccc1c23 | 13.0 | -17.6 | 81.5* | -18.0 | 9.4 | 38.1 | 31.8* | 1.9 | 72.1* | 1.8
CCC1(CC)Cc2ccccc2-c2nc(NCCO)[nH]c(=O)c21 | 0.5 | -17.7 | -2.7 | -0.1 | 1.1 | -33.0 | / | / | / | /
Cc1cc(NS(=O)(=O)c2ccc(NC(=O)CN3C(=O)NC(C)(c4ccccc4)C3=O)cc2)nc(C)n1 (configuration not stated) | 0.3 | -4.0 | 21.1 | -7.8 | 0.7 | 25.8 | 3.9 | 0.6 | / | /
O=C(Cc1ccc(Cl)cc1)NCCCNC(=O)c1cccnc1 | 0.6 | -9.9 | 9.2 | -0.5 | -0.3 | -12.5 | / | / | / | /
CC(C)n1c(=O)[nH][nH]c1=S | 0.2 | 11.2 | 63.2* | -6.3 | 0.4 | 38.9* | 54.8* | 4.4 | 78.5* | 12.0
Cc1ccccc1-n1ncc2c1CC(C)(C)CC2NC(=O)C1=CC(=O)CC(C)(C)O1 (configuration not stated) | 0.5 | -19.8 | 50.8 | -5.2 | -0.3 | -26.1 | / | / | / | /
COc1ccc2[nH]c3c(c2c1)CCN1C(=O)C(CC(=O)NCCc2ccccn2)C[C@H](C(=O)N2CCCCC2)[C@@]31C (some centres not stated) | / | -22.9 | 8.1 | / | / | -18.7 | / | / | / | /
COc1ccc(/C=C/C(=O)OCC(=O)c2c(C)[nH]c3ccccc23)cc1OC | 2.8 | -15.0 | 76.0* | -8.2 | 3.5 | 49.2* | 43.8* | -10.4 | 80.0* | 3.2
Cc1ccc(NC(=O)C2CCN(S(=O)(=O)c3ccc4c(c3)NC(=O)C(C)S4)CC2)c(C)c1 (configuration not stated) | 5.9 | -17.1 | 4.1 | -7.4 | 3.5 | -23.9 | / | / | / | /
COC(=O)c1ccccc1NC(=O)CSc1nc(O)cc(=O)n1C1CCCC1 | 0.1 | -8.3 | 78.3* | 4.0 | -0.2 | 30.9 | 50.5* | -12.6 | 88.4* | 4.1
O=C(NC(Cc1c[nH]c2ccccc12)C(=O)N/N=C/c1cccnc1)c1cccs1 (configuration not stated) | 0.1 | -17.6 | 71.0* | -6.1 | 0.9 | 37.1 | 24.1 | -4.2 | 53.5 | -0.2
COc1ccc2c(c1)CC/C(=C\c1ccc(OC)c(Cn3cccn3)c1)C2=O | 7.1 | -20.4 | 34.3 | -19.6 | 6.6 | -10.4 | / | / | / | /
O=C(Cc1ccccc1F)N1CCN(S(=O)(=O)c2ccc(Cl)cc2)CC1 | 0.7 | -2.5 | 8.4 | -11.2 | 1.9 | -25.9 | / | / | / | /
Cc1ccc(CCNS(=O)(=O)c2cc(Br)cnc2N)cc1 | -0.8 | -13.9 | 12.7 | -4.7 | -1.4 | -12.8 | / | / | / | /
COc1ccc(Cl)cc1C(=O)O/N=C(\N)c1ccc(Cl)cc1 | 3.8 | -2.2 | 7.6 | -5.3 | 0.6 | 2.8 | / | / | / | /
Cc1c(Cl)cccc1NC(=O)N1CCCN(c2nc(-c3ccccc3)ns2)CC1 | 9.4 | 28.9 | 79.8* | -15.6 | 6.0 | 34.3 | 27.5 | 22.3 | 53.1 | 6.6
O=C(Nc1cccc(Cl)c1)Nc1ccnc(-c2cccnc2)n1 | 7.1 | 6.3 | 67.0* | -18.1 | 3.5 | 40.6* | 28.4 | 1.4 | 68.5* | 6.6
O=C(O)CC1(CC(=O)NCc2ccc(C(F)(F)F)cc2)CCCCC1 | -0.1 | -0.9 | -0.5 | -9.1 | -1.4 | -3.8 | / | / | / | /
CCOC(=O)C1CCN(C(=O)c2cc3cc4ccc(OC)cc4nc3o2)CC1 | 2.9 | -21.9 | 12.8 | -10.0 | 0.5 | -17.7 | / | / | / | /
C=CCNc1oc(-c2cccc3ccccc23)nc1C#N | 0.3 | -12.4 | 68.6* | -9.4 | -2.1 | 42.9* | 15.9 | 1.2 | 54.7* | 7.0
CCc1cccc(NC(=O)C2CCCN2S(=O)(=O)c2cccc3cccnc23)c1 (configuration not stated) | 2.3 | -29.7 | 88.8* | -5.1 | 1.4 | 86.7* | 50.4* | -8.9 | 85.1* | 4.7
COc1ccc(CC(=O)Oc2cc(C)ccc2C)cc1 | -1.0 | -8.1 | 3.4 | -11.9 | -1.6 | -33.2 | / | / | / | /
C=C(C)C(COc1c2occc2cc2ccc(=O)oc12)OC(C)(C)C(O)COc1c2occc2cc2ccc(=O)oc12 (configuration not stated) | 1.5 | -23.9 | 83.8* | -7.0 | 1.5 | 61.1* | 39.3* | -5.5 | 87.9* | -1.5
COc1cc2c(cc1OC)C(COc1ccc(C(C)C)cc1)NCC2 (configuration not stated) | 4.0 | -17.0 | 14.0 | -21.1 | 3.6 | -2.0 | / | / | / | /
Cn1c(=O)c(C(=O)NNC(=O)c2ccccc2Cl)c(O)c2ccccc21 | 2.3 | 4.6 | 27.5 | -14.8 | 3.5 | -20.3 | / | / | / | /
